Bioassay records from PubChem.
KCNQ1 inh = human KCNQ1 channel inhibition | hit rate 1.3% among 310,000 | CHO-K1 KCNQ1, FluxOR thallium flux fluorescence; active compounds read high | P51787 | B-score at 10 µM | AID 2642;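 active = compounds whose thallium flux B-score, printed positive for inhibition, exceeds three library SD while starting fluorescence stays within three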;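 note: channel opened by potassium depolarization with thallium stimulus after 20 min compound exposure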
Target sequence (P51787 whole entry, looked up): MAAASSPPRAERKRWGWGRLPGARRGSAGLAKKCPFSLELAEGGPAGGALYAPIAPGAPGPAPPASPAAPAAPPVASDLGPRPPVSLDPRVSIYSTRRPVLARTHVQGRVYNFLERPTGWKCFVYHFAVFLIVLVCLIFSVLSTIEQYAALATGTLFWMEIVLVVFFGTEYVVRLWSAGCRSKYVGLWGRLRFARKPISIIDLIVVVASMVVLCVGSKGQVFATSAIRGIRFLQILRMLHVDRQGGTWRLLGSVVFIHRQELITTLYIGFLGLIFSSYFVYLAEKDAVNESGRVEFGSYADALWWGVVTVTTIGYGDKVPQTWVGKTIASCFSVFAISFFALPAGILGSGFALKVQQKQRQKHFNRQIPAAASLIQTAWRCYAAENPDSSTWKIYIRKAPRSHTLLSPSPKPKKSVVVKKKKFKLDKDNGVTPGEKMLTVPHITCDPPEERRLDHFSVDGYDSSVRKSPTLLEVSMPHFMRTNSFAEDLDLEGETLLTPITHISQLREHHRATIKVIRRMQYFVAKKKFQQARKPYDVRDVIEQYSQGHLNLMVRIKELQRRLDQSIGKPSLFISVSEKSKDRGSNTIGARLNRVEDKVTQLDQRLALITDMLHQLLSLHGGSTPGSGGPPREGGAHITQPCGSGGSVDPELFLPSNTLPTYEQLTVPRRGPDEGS
KCNK9 inh = inhibitors of human KCNK9 two-pore domain potassium channel. hit rate 1.2% among 310,000. HEK293 KCNK9, FluxOR thallium flux fluorescence; active compounds read low. B-score at 10 µM. Q9NPC2;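 active = ratio B-score over 3 SD below the library mean, with starting fluorescence within 5 SD of its mean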;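 note: negative B-score means less thallium flux so channel inhibition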
hERG protect = compounds protecting human hERG from proarrhythmic drug block; Q12809; CHO-hERG, FluxOR thallium flux, dofetilide IC70 present; activation (rescue from dofetilide block), less the hit threshold, % at 10 µM; hit rate 0.51% among 310,000; AID 1511;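 active = activation above the mean of controls blocked by dofetilide plus 5 SD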;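 note: thallium influx through hERG after potassium depolarization seen as dye fluorescence rise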
KCNQ1 pot = potentiators or activators of human KCNQ1 potassium channel; CHO-K1 KCNQ1, thallium flux FluxOR fluorescence; active compounds read high; B-score at 10 µM; hit rate 0.35% among 310,000;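 active = fluorescence ratio B-score, a plate-corrected score, at least three library SD, with initial intensity B-score within 5 SD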
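Test system: CHO-K1 cells stably expressing KCNQ1 / Medium: assay buffer / Also added: depolarizing K+/Tl+ stimulus, K2SO4 and Tl2SO4 each 12.5 mM in 5x stock / Incubation: 90 min dye loading and 20 min compound exposure, both at room temperature / Signal: thallium influx via FluxOR fluorescence, kinetic imaging / Evaluation: B score of baseline-normalized fluorescence ratio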
KCNK3 block = human KCNK3 channel inhibition, primary screen | B-score at 10 µM | hit rate 0.84% among 340,000 | CHO-KCNK3 thallium flux, FluxOR fluorescence; active compounds read low | O14649;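 active = B-score under library mean minus 4 SD, starting fluorescence ratio at most library mean plus 5 SD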;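 note: more negative B-score means stronger inhibition of thallium flux through KCNK3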
KCC2 mod = KCC2 (human) Cl- transport modulation | Q9H2X9 | KCC2 cells, thallium flux FluoZin-2 fluorescence | B-score of Tl+ flux slope (higher = more flux/activation; lower = inhibition) at 10 µM | hit rate 2.2% among 190,000;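 active = thallium flux slope and its plate-corrected score both differing from the plate sample mean at a set confidence after two filtering rounds, in either direction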;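 note: slope of fluorescence scaled to starting intensity during 10 to 20 s after thallium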
KCNQ1 inh valid = human KCNQ1 channel inhibition, validation assay | shares compounds with KCNQ1 inh | KCNQ1 cell line, FluxOR thallium flux fluorescence | inhibition, % at 10 µM | hit rate 93% among 1,600 | AID 588353;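 active = primary screen active, with duplicate mean exceeding buffer control mean plus 3 SD of buffer wells, cut at about 28% in these data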;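 note: 0% = buffer control ratio and 100% = XE991 inhibitor control ratio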
CHO Tl flux = counter-screen for KCNQ1 inhibitors: effect in parental CHO cells | shares compounds with KCNQ1 inh | parental CHO-K1, FluxOR thallium flux fluorescence ratio; active compounds read low; zero means no signal rise above baseline | fluorescence ratio (Tl flux) at 10 µM | hit rate 21% among 1,600 | AID 588366;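 active = mean of duplicate thallium-flux fluorescence ratios in parental host cells more than 5 SD below the buffer control mean, cut at about 0.38 in these data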;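 note: ratio is peak minus minimum fluorescence divided by baseline fluorescence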
KCNQ1 ephys val = confirmation of human KCNQ1 potassium channel inhibitors by electrophysiology; shares compounds with KCNQ1 inh; KCNQ1-CHO cells, automated patch clamp current; calls only at 10 µM; hit rate 20% among 490; AID 624120;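 active = KCNQ1 current drop exceeding 3 SD of negative control wells, seen in both duplicate runs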;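 note: steady state current during a 2 s step from -80 to +40 mV; negative values mean current inhibition and positive values mean potentiation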
KCNQ2 inh = KCNQ1 inhibitor that also blocks rat KCNQ2 channel. shares compounds with KCNQ1 inh. KCNQ2 cells, FluxOR thallium flux fluorescence. inhibition, % at 10 µM. hit rate 71% among 1,600. AID 651746;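 active = mean percent inhibition of the KCNQ2 thallium signal more than 5 SD above the buffer-only control wells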;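 note: KCNQ2 expressed in CHO cells; 0% = buffer control wells and 100% = XE-991 inhibitor control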
KCNQ1 KCNE1 spec = human KCNQ1/KCNE1 inhibition in KCNQ1 specificity screen; hit rate 77% among 1,600; shares compounds with KCNQ1 inh; KCNQ1/KCNE1 cells, FluxOR thallium flux fluorescence; inhibition, % at 10 µM;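 active = mean percent inhibition of duplicate wells above the buffer-only control mean plus 3 SD of those controls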;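 note: 0% = buffer only wells and 100% = XE-991 inhibitor control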
* marks the source's active call; other numbers are inactive results; i = inactive; / = not tested or not shown; + = active, no number. Shown are actives, neighbours in structure and some others; about 4.1% of the full set was active somewhere.

SMILES | KCNQ1 inh | KCNK9 inh | hERG protect | KCNQ1 pot | KCNK3 block | KCC2 mod | KCNQ1 inh valid | CHO Tl flux | KCNQ2 inh | KCNQ1 KCNE1 spec | others
CCN(CC(=O)Nc1ccc(NC(C)=O)cc1)C(=O)c1cn(-c2ccccc2)nc1-c1cccs1 | / | / | / | / | i | / | / | / | / | /
O=C(Cn1nnc2ccccc21)OCC(=O)c1ccc(Cl)cc1 | 7* | i | -11.7 | i | / | -0.431 | 0.0 | 0.476 | i | 42.5%*
CN(Cc1ccccc1)Cc1ccccc1C(O)c1ccccc1 (configuration not stated) | / | / | / | / | i | / | / | / | / | /
Cc1cc(C(=O)OCC(=O)NCCCN2CCCC2=O)c2ccccc2n1 | 11* | i | -9.5 | i | i | 0.484 | 0.0 | 0.507 | i | 73.0%*
CCOc1ccccc1CNS(=O)(=O)c1cc(-c2cc(C)no2)ccc1OC | i | i | -5.3 | i | i | / | / | / | / | /
O=C(CNCCC1=CCCCC1)Nc1ccccc1N1CCCCC1 | 8* | i | -18.7 | i | i | 0.749 | 132.0* | 0.371* | 110.3%* | 179.0%*
Cc1ccc(C2(CCNS(=O)(=O)c3ccc(C)cc3)CCOC(C(C)C)C2)cc1 (configuration not stated) | 8* | i | -11.6 | i | i | -1.86 | 94.0* | 0.424 | 83.3%* | 98.0%* | KCNQ1 ephys val=i
COc1ncnc2c1sc1nc(-c3ccccc3)c3c(c12)CCCC3 | 10* | i | -12.7 | i | i | 0.347 | 103.0* | 0.424 | 95.7%* | 131.0%* | KCNQ1 ephys val=i
Clc1ccc(-c2nc(N3CCCCC3)nc3ccccc23)cc1 | 8* | i | -6.8 | i | i | -0.158 | 132.5* | 0.436 | 85.0%* | 197.0%* | KCNQ1 ephys val=+
O=C(c1cc(COc2cccc(C(F)(F)F)c2)on1)N1CCC(c2ccncc2)CC1 | 12* | i | -14.7 | i | i | / | 127.5* | 0.474 | 80.3%* | 105.5%* | KCNQ1 ephys val=i
CCOC(=O)c1c(C)[nH]c(C(=O)C(C)OC(=O)c2cccc(OCc3c(C)noc3C)c2)c1C (configuration not stated) | 17* | i | -3.5 | i | -11.6* | / | 127.0* | 0.465 | 108.7%* | 138.5%* | KCNQ1 ephys val=i
c1ccc(Nc2nc(NCC3CCCO3)c3ccccc3n2)cc1 (configuration not stated) | 12* | i | -25.6 | i | -10.3* | -0.124 | 128.5* | 0.402 | 116.3%* | 150.0%* | KCNQ1 ephys val=+
N#CCCN(C(=S)NC(=O)C1CCCCC1)c1ccccc1F | / | / | / | / | i | / | / | / | / | /
O=C(Nc1cc(Cl)ccc1-n1cncn1)c1ccc([N+](=O)[O-])o1 | i | i | -7.7 | i | i | / | / | / | / | /
Cc1ccc(N2CCC(N3CCN(C)C(CCO)C3)CC2)cc1 (configuration not stated) | i | i | -3.3 | i | i | / | / | / | / | /
CN(Cc1ccc(F)cc1)C(=O)c1cccc(S(=O)(=O)N2CCN(c3ccccc3)CC2)c1 | 7* | i | -7.7 | i | i | / | 75.5* | 0.456 | 70.3%* | i
COc1ccc(NC(=S)N(CCc2c(C)[nH]c3ccccc23)Cc2ccco2)cc1 | i | i | -4.3 | i | i | 0.865 | / | / | / | /
Cc1c(C(Nc2ccccn2)c2ccccc2)c(=O)n(-c2ccccc2)n1C (configuration not stated) | i | i | -6.9 | i | i | 0.751 | / | / | / | /
CCN(CC)CCN(C(=O)c1ccc2c(c1)OCCO2)c1nc2cc3c(cc2s1)OCO3 | 7* | i | -13.6 | i | i | / | 50.5* | 0.467 | 81.3%* | 84.5%*
NCCOc1ccc(C23CC4CC(CC(C4)C2)C3)cc1 | 7* | i | -21.6 | i | i | 0.314 | 147.0* | 0.642 | i | i | KCNQ1 ephys val=+
Cc1csc2ncnc(N3CCN(C(=S)Nc4ccc(C(F)(F)F)cc4)CC3)c12 | 10* | i | -6.5 | i | i | 0.00685 | 112.0* | 0.471 | 74.0%* | 93.5%* | KCNQ1 ephys val=i
S=C(NCc1ccco1)Nc1ccc(Oc2ccccc2)cc1 | 8* | i | -18.1 | i | i | -2.03 | 45.0* | 0.426 | 59.3%* | 66.0%*
COc1ccc2nc(NC(=O)C3COc4ccccc4O3)sc2c1 (configuration not stated) | i | i | -6.4 | i | i | 1.11 | / | / | / | /
COc1ccc(C(=O)CC(=O)C(=O)Nc2ccc(OC)c(Cl)c2)cc1 | 15* | -6.68* | -24.4 | i | i | / | 0.0 | 0.613 | i | i
CC1CCN(C(=O)CN2C(=O)NC3(CCC(C)CC3)C2=O)CC1 (configuration not stated) | / | / | / | / | i | / | / | / | / | /
SMILES | KCNQ1 inh | KCNK9 inh | hERG protect | KCNQ1 pot | KCNK3 block | KCC2 mod | KCNQ1 inh valid | CHO Tl flux | KCNQ2 inh | KCNQ1 KCNE1 spec | others
O=C(c1cccc(NS(=O)(=O)c2ccc(F)c(F)c2)c1)N1CCN(C(c2ccccc2)c2ccccc2)CC1 | 11* | i | -14.7 | i | i | -0.509 | 131.0* | 0.405 | 109.3%* | 155.0%* | KCNQ1 ephys val=i
CN(CCCC1CCCC1)C(=O)CC1C(=O)NCCN1Cc1ccc(F)cc1 (configuration not stated) | i | i | -15.6 | i | i | / | / | / | / | /
COC(=O)c1ccc(-c2ccco2)n1Cc1cccc(C)c1 | i | i | -16.0 | i | i | 0.576 | / | / | / | /
CCN1C[C@@H]2[C@@H]3C(=O)N(C)C(=O)[C@@H]3[C@](C)(C1=O)N2C(=O)c1ccc(Br)cc1 | / | / | / | / | i | / | / | / | / | /
Cc1cc(C(=O)COc2cccnc2[N+](=O)[O-])c(C)n1Cc1cccs1 | i | i | -10.6 | i | i | 0.0706 | / | / | / | /
O=C(Nc1cccc(Cl)c1)OCCN1CCN(Cc2ccccc2)CCC1=O | 11* | i | -17.2 | i | i | -1.57 | 69.5* | 0.486 | 99.0%* | 46.5%*
COc1ccccc1N(CC(=O)N/N=C/c1ccc(OCC(=O)NCc2ccco2)cc1)S(=O)(=O)c1ccc(C)cc1 | i | i | -11.5 | i | i | -1.18 | / | / | / | /
CN(CC(=O)Nc1cccc(F)c1)C(=O)c1cn(-c2ccccc2)nc1-c1cccs1 | 8* | i | -11.3 | i | i | / | 79.0* | 0.49 | 83.3%* | 108.5%*
CC(=O)c1cccc(NS(=O)(=O)c2cc3c(cc2C)N(C(C)=O)CCO3)c1 | i | i | -0.4 | i | i | / | / | / | / | /
CCN1C(=O)C(CC(=O)Nc2ccc(Br)cc2)N(CCCc2ccccc2)C1=S (configuration not stated) | 8* | i | -13.9 | i | i | -0.706 | 140.0* | 0.334* | 114.7%* | 196.0%*
